Fewer inactive variants are shown than the library holds.
B1: tRNA (parent)
chain: GUUCCGUUGGCGUAAUGGUAACGCGUCUCCCUCCUAAGGAGAAGACUGCGGGUUCGAGUCCCGUACGGAACG

Variants of: B1
Assay: yeast fitness relative to wild type (ratio to wild type); higher = fitter; tRNA-Arg(CCU), competitive growth, 37 C, YPD
In short: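 Start and end populations of a pooled competition were compared by 100-nucleotide paired-end sequencing of gene amplicons. The Saccharomyces cerevisiae strains carried tRNA-Arg(CCU) gene variants at the native genomic locus, synthesised with a 3% per-site mutation rate at 69 sites, and competed in YPD at 37°C for 24 hours in six parallel replicates. Darwinian fitness relative to wild type was based on the change in genotype frequencies. Genotypes required ≥ 100 starting reads, and estimates < 0.5 were set to 0.5.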

First: C4G A20C C30A C31G C34A A37G C49A A57C
Second: C4G A20C C31U
The yeast fitness of the first is lower: ≤ 0.5 for the first, 0.536 for the second.

Compared with C4G A20C U54G, C4G A20G C22G C33U A36C A40U is lower in yeast fitness: 0.529 for the first, ≤ 0.5 for the second.

C4G A20G C30G G58A and C4G A20U C22G A37C A43C A65G cannot be ordered by yeast fitness: ≤ 0.5 for the first, ≤ 0.5 for the second.

C4G A20U C29U C49U and C4G A20U C31G C62A cannot be ordered by yeast fitness: ≤ 0.5 for the first, ≤ 0.5 for the second.

Going from C4G A20U C31G G51A to C4G A21C, the yeast fitness rises from ≤ 0.5 to 0.609.

Going from C4G A21C A43U to C4G A21C G23C A36U, the yeast fitness rises from ≤ 0.5 to 0.635.

C4G A21G A36U and C4G A21G A45U C49U A70C cannot be ordered by yeast fitness: ≤ 0.5 for the first, ≤ 0.5 for the second.

C4G A21G A45U C49U U64C C66U and C4G A21G C27A G38C cannot be ordered by yeast fitness: ≤ 0.5 for the first, ≤ 0.5 for the second.

C4G A21G C27U G52C G58A and C4G A21G C34G cannot be ordered by yeast fitness: ≤ 0.5 for the first, ≤ 0.5 for the second.

First: C4G A21G C34U G44C C55G
Second: C4G A21U C49G C66G G68C
The yeast fitness of the first is lower: ≤ 0.5 for the first, 0.673 for the second.

First: C4G A21U G41C U53C A65C
Second: C4G A21U U28A C30G
The yeast fitness of the first is higher: 0.535 for the first, ≤ 0.5 for the second.

C4G A36C A37G U64A and C4G A36G A45C C61U C62G cannot be ordered by yeast fitness: ≤ 0.5 for the first, ≤ 0.5 for the second.

Going from C4G A36U C46U to C4G A36U C66G, the yeast fitness falls from 0.59 to ≤ 0.5.

Going from C4G A37C G51A to C4G A37G, the yeast fitness rises from 0.628 to 0.851.

C4G A37U G58C C60A and C4G A40C G68C cannot be ordered by yeast fitness: ≤ 0.5 for the first, ≤ 0.5 for the second.

First: C4G A40G
Second: C4G A40G A42U
The yeast fitness of the first is higher: 0.74 for the first, ≤ 0.5 for the second.

Compared with C4G A40G A45G, C4G A40G G56C is higher in yeast fitness: ≤ 0.5 for the first, 0.537 for the second.

Compared with C4G A40U, C4G A40U A45U is lower in yeast fitness: 0.754 for the first, 0.546 for the second.

First: C4G A40U C49A C55U
Second: C4G A42G A45U U54C C55G C61A
The yeast fitness of the first is higher: 0.515 for the first, ≤ 0.5 for the second.

Compared with C4G A42U G50C C62A G67U, C4G A43U A70U is higher in yeast fitness: ≤ 0.5 for the first, 0.623 for the second.

First: C4G A45G
Second: C4G A45U G48C
The yeast fitness of the first is higher: 0.826 for the first, 0.501 for the second.

First: C4G A45U G48C C49G
Second: C4G A57G C61U
The yeast fitness of the first is lower: ≤ 0.5 for the first, 0.629 for the second.

Compared with C4G A57U A70U, C4G A57U U59C G67A is lower in yeast fitness: 0.869 for the first, ≤ 0.5 for the second.

Compared with C4G A65C A69C, C4G A65G is higher in yeast fitness: ≤ 0.5 for the first, 1.02 for the second.

Going from C4G A65U to C4G A69C, the yeast fitness rises from 0.793 to 0.878.

Going from C4G C5A A21C U54A A65U A69C to C4G C5A C24U C61U C66U A70C, the yeast fitness rises from ≤ 0.5 to 0.514.

C4G C5A C27A C34A A42U and C4G C5G A14G A43G cannot be ordered by yeast fitness: ≤ 0.5 for the first, ≤ 0.5 for the second.

C4G C5G A43G G63A and C4G C5G C11A A69C A70C cannot be ordered by yeast fitness: ≤ 0.5 for the first, ≤ 0.5 for the second.

Compared with C4G C5G C11A G38A G67A, C4G C5G C29A C34U A42U G50C is higher in yeast fitness: ≤ 0.5 for the first, 0.531 for the second.

Compared with C4G C5G C29A C34U A42U G50C G68C A69G, C4G C5G C29U G39C is lower in yeast fitness: 0.58 for the first, ≤ 0.5 for the second.

C4G C5G C30U C31U A45U and C4G C5G C31A U35C cannot be ordered by yeast fitness: ≤ 0.5 for the first, ≤ 0.5 for the second.

C4G C5G C34G A57G A65G C66U and C4G C5G G10A G18A G44C C61A C62U C66U cannot be ordered by yeast fitness: ≤ 0.5 for the first, ≤ 0.5 for the second.

C4G C5G G39A C49A and C4G C5G U26G A45C C61U G67A cannot be ordered by yeast fitness: ≤ 0.5 for the first, ≤ 0.5 for the second.

Going from C4G C5U to C4G C5U A20U G39C A40G A70U, the yeast fitness falls from 0.751 to ≤ 0.5.

Going from C4G C5U A37U C61A to C4G C5U A40G, the yeast fitness rises from ≤ 0.5 to 0.526.

Going from C4G C5U C11U to C4G C5U C11U A14G, the yeast fitness falls from 0.505 to ≤ 0.5.

Going from C4G C5U C22G U64A to C4G C5U C27G C34A, the yeast fitness falls from 0.542 to ≤ 0.5.

First: C4G C5U C31G G41A A43C G51C
Second: C4G C5U C49A
The yeast fitness of the first is higher: 0.606 for the first, ≤ 0.5 for the second.

Compared with C4G C5U C49A G56A G63C, C4G C5U C55U is higher in yeast fitness: ≤ 0.5 for the first, 0.544 for the second.

C4G C5U G39A G44C and C4G C5U G44C cannot be ordered by yeast fitness: ≤ 0.5 for the first, ≤ 0.5 for the second.

C4G C5U G51A U53C C62U and C4G C5U G58A A70C cannot be ordered by yeast fitness: ≤ 0.5 for the first, ≤ 0.5 for the second.

C4G C5U U16A C34A C66A and C4G C5U U47A C55U A57C cannot be ordered by yeast fitness: ≤ 0.5 for the first, ≤ 0.5 for the second.

C4G C11A C29U C33U U54C and C4G C11A C30G G67A cannot be ordered by yeast fitness: ≤ 0.5 for the first, ≤ 0.5 for the second.

Compared with C4G C11A U19C G23C U47C, C4G C11A U19C G23C U47C A70U is lower in yeast fitness: 0.663 for the first, ≤ 0.5 for the second.

Going from C4G C11A U35A A45G C49U U59G G67U to C4G C11A U35A C49U U59G G67U, the yeast fitness rises from ≤ 0.5 to 0.554.

C4G C11G C34U G38A G44C and C4G C11G C49U C60U cannot be ordered by yeast fitness: ≤ 0.5 for the first, ≤ 0.5 for the second.

First: C4G C11G C55U C61A
Second: C4G C11G C55U G63A
The yeast fitness of the first is higher: 0.567 for the first, ≤ 0.5 for the second.

C4G C11G G41C U59G A70G and C4G C11G U13A U59G C61G cannot be ordered by yeast fitness: ≤ 0.5 for the first, ≤ 0.5 for the second.

C4G C11G U26A and C4G C11G U64A cannot be ordered by yeast fitness: ≤ 0.5 for the first, ≤ 0.5 for the second.

First: C4G C11U A36G G63A
Second: C4G C11U A40C A57U
The yeast fitness of the first is lower: ≤ 0.5 for the first, 0.623 for the second.

Compared with C4G C11U A69U, C4G C11U C22G A40U A43G U53C A70G is lower in yeast fitness: 0.539 for the first, ≤ 0.5 for the second.

C4G C11U C29G G63C C66U and C4G C11U C29U A45U cannot be ordered by yeast fitness: ≤ 0.5 for the first, ≤ 0.5 for the second.

Going from C4G C11U U19A U32A A37U to C4G C11U U28G A45C U53A G63C, the yeast fitness rises from ≤ 0.5 to 0.559.

C4G C22G A43U A57C U59C and C4G C22G C24U C29U C30G cannot be ordered by yeast fitness: ≤ 0.5 for the first, ≤ 0.5 for the second.

C4G C22G C24U G41A A57U C66A and C4G C22G C24U G41A G67U cannot be ordered by yeast fitness: ≤ 0.5 for the first, ≤ 0.5 for the second.

First: C4G C22G C29A
Second: C4G C22G G52C G68C
The yeast fitness of the first is lower: ≤ 0.5 for the first, 0.575 for the second.

First: C4G C22G G67C
Second: C4G C22U C49A
The yeast fitness of the first is higher: 0.528 for the first, ≤ 0.5 for the second.

Going from C4G C24A A42G to C4G C24A A42U U47A C60G, the yeast fitness rises from ≤ 0.5 to 0.62.

C4G C24A C34A C66A and C4G C24A C34A U35G C49A C62G cannot be ordered by yeast fitness: ≤ 0.5 for the first, ≤ 0.5 for the second.

Going from C4G C24A C34A U47C to C4G C24A C46U, the yeast fitness rises from ≤ 0.5 to 0.608.

C4G C24A C46U C60A and C4G C24G C34U U47A G48C C60U are the same in yeast fitness: 0.521 for the first, 0.521 for the second.

Compared with C4G C24U, C4G C24U A40G is lower in yeast fitness: 0.993 for the first, ≤ 0.5 for the second.

Compared with C4G C24U A40U A42C A45U, C4G C24U A43U is higher in yeast fitness: ≤ 0.5 for the first, 0.65 for the second.

C4G C24U C33G G48A C49U and C4G C24U U32C C49A A57U C66U G68C cannot be ordered by yeast fitness: ≤ 0.5 for the first, ≤ 0.5 for the second.

First: C4G C24U U35C C66U
Second: C4G C27A A43U
The yeast fitness of the first is higher: 0.559 for the first, ≤ 0.5 for the second.

Compared with C4G C27A C46U, C4G C27A C46U G58C A70C is lower in yeast fitness: 0.539 for the first, ≤ 0.5 for the second.

First: C4G C27A U32G G39U G41C C66G
Second: C4G C27G
The yeast fitness of the first is lower: ≤ 0.5 for the first, 0.816 for the second.

C4G C27G C34G G51A and C4G C27U G41C cannot be ordered by yeast fitness: ≤ 0.5 for the first, ≤ 0.5 for the second.

Compared with C4G C27U G41C U64A G67A, C4G C29A A57C is higher in yeast fitness: ≤ 0.5 for the first, 0.717 for the second.

First: C4G C29A G50A
Second: C4G C29G
The yeast fitness of the first is lower: ≤ 0.5 for the first, 0.69 for the second.

C4G C29G A36C A37U A40C A45G G51A A70U and C4G C29G A36C A37U G38A A40C A45G G51A cannot be ordered by yeast fitness: ≤ 0.5 for the first, ≤ 0.5 for the second.

First: C4G C29G A37U C49A G58C
Second: C4G C29G A57C
The yeast fitness of the first is lower: 0.502 for the first, 0.612 for the second.

Compared with C4G C29G C49U C60G, C4G C29G C60A G67C is higher in yeast fitness: ≤ 0.5 for the first, 0.564 for the second.

First: C4G C29G C66U
Second: C4G C29U
The yeast fitness of the first is lower: 0.588 for the first, 0.751 for the second.

Compared with C4G C29U C30G G39C, C4G C30A is higher in yeast fitness: ≤ 0.5 for the first, 0.679 for the second.

C4G C30A A42C and C4G C30A C49G A65C cannot be ordered by yeast fitness: ≤ 0.5 for the first, ≤ 0.5 for the second.

C4G C30A C62G and C4G C30A G52C C66U cannot be ordered by yeast fitness: ≤ 0.5 for the first, ≤ 0.5 for the second.

C4G C30G C33A C61G and C4G C30G G41C A70U cannot be ordered by yeast fitness: ≤ 0.5 for the first, ≤ 0.5 for the second.

Compared with C4G C30G U54A C55U, C4G C30U is higher in yeast fitness: ≤ 0.5 for the first, 0.852 for the second.

Going from C4G C30U A42U G50C C62A to C4G C30U A42U G50C G63C, the yeast fitness falls from 0.511 to ≤ 0.5.

Compared with C4G C30U C55U, C4G C31A is higher in yeast fitness: ≤ 0.5 for the first, 0.817 for the second.

Going from C4G C31A G58A to C4G C31G A70C, the yeast fitness falls from 0.635 to 0.537.

Going from C4G C31G C55U to C4G C31G U32G, the yeast fitness falls from 0.516 to ≤ 0.5.

C4G C31U A37G showed a yeast fitness of 0.653.
